# Measured values from ChEMBL document CHEMBL4017544 (J Med Chem, 2017).
# Assay: Drug level in Wistar rat plasma treated with 1-Hydroxyl-2-cyano-3-(4-(methyl-L-glutaminate-N5-yl)-benzyloxy)-12-oxo-oleana-2(3),9(11)-dien-28-oic Acid Methyl Ester assessed as esterase-mediated metabolite formation at 100 uM after 8 hrs by HPLC analysis
# Assay type: ADME
# Method in brief: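 Plasma, and kidney and liver homogenates in PBS, from three Wistar rats; substrate added at 100 μM at 37 °C; metabolite measured by HPLC every 60 min for 8 h; mean ± SD of three experiments.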
smiles,measurement,value
COC(=O)[C@]12CCC(C)(C)C[C@H]1[C@H]1C(=O)C=C3[C@@]4(C)[C@@H](O)C(C#N)=C(OCc5ccc(NC(=O)CC[C@H](N)C(=O)O)cc5)C(C)(C)[C@@H]4CC[C@@]3(C)[C@]1(C)CC2,Drug metabolism,Metabolite_Detected
